The values that follow come from ChEMBL document CHEMBL3393037, “Design, synthesis, and biological evaluation of aminothiazole derivatives against the fungal pathogens Histoplasma capsulatum and Cryptococcus neoformans” (Bioorg Med Chem, 2015).

In brackets after ≈: the same amount, converted by molar mass. Bounds are passed on as bounds.

As a reminder, the MIC is the least concentration at which growth counts as inhibited. As usually defined, the MIC50 is the lowest concentration that inhibits either 50% of growth or 50% of the strains tested, depending on the study. In general, IC50 refers to the concentration at which inhibition is half-maximal. Read a high IC50 as a need for much substance.

A short description of data set [1]: Antifungal activity against Histoplasma capsulatum G217B ATCC 26032 assessed as inhibition of visible growth after 5 days. Format: functional. In outline: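 Wild-type G217B yeasts kept in HMM at 37 °C under 5% CO2. Wells held 2×10^5 yeasts (hemocytometer count) with a two-fold dilution series from 40 to 0.078 µM, at 1% DMSO in the top dilution. Plates were agitated twice daily and growth followed by A595 over 5 days. MIC is the lowest concentration with no visible growth on visual inspection of the plates.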

Data set [2] deals with Cryptococcus neoformans. Nature of the data set: Antifungal activity against Cryptococcus neoformans MATalpha serotype A strain H99 assessed as inhibition of visible growth after 5 days. The format is functional. To be noted: MATalpha serotype A strain H99, 120 h.
Data set [3] in a line: Cytotoxicity against human HepG2 cells after 72 hrs by crystal violet staining method. The format is cell-based. The following applies: read-out: MIC50. An outline of the steps:
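HepG2 cells in MEM with 10% FBS and 2 mM L-glutamine were seeded at 1×10^4 per well and left to adhere overnight. Compound was added at 0.3 to 80 µM for 72 h. Cells were fixed in 3% paraformaldehyde, stained with 0.1% crystal violet, and the dye taken up in 10% acetic acid and read at A590. Values were normalised to DMSO-matched controls, in triplicate.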

Data set [4] can be described thus: Selectivity index, ratio of MIC50 for human HepG2 cells to MIC50 for Histoplasma capsulatum strain G217B ATCC 26032.
Data set [5] in a line: Cytotoxicity against mouse P388D1 […] cells after 48 hrs by crystal violet staining method. Format: cell-based. To be noted: P388D1, 48 h.

For the molecule `O=C(Nc1ncc(Cc2cccc3ccccc23)s1)C1CCCC1`, in data set [1], the MIC was determined as 1.3 µM (≈ 0.437 µg/mL) and the MIC50 was determined as 0.8 µM (≈ 0.269 µg/mL). Moreover, in data set [2], the MIC came out at 1.3 µM (≈ 0.437 µg/mL) and the MIC50 was 0.8 µM (≈ 0.269 µg/mL). Besides, the CC50 at 72 h in data set [3] is > 40 µM. Also, in data set [4], the Ratio is listed as >57.

In the case of `O=C(CCC1CCCCC1)Nc1ncc(Cc2cccc3ccccc23)s1`, the MIC in data set [1] is 1.3 µM (≈ 0.492 µg/mL); in data set [2], > 20 µM. In addition, the values for the MIC50 in data set [1] and in data set [2] were 0.4 µM (≈ 0.151 µg/mL) and > 10 µM, respectively. Besides, the CC50 at 72 h in data set [3] was > 40 µM. The Ratio in data set [4] is reported as >100.

For `O=C(Nc1ncc(Cc2cccc3ccccc23)s1)C1CCCCC1`, the MIC in data set [1] and in data set [2] was 0.6 µM (≈ 0.21 µg/mL) each time. Besides, the MIC50 in data set [1] and in data set [2] was 0.4 µM (≈ 0.14 µg/mL) each time. In addition, the CC50 at 72 h in data set [3] amounted to 39 µM. For the same molecule, the Ratio in data set [4] is listed as 97. The molecule further had an IC50 in data set [5] of 54 µM.

Regarding `O=C(CCC1CCCCC1)Nc1ncc(CCc2ccccc2)s1`, in data set [1], the MIC is 2.5 µM (≈ 0.856 µg/mL) and the MIC50 is 0.7 µM (≈ 0.24 µg/mL). Further, in data set [2], the MIC was > 20 µM and the MIC50 is > 10 µM. The CC50 at 72 h in data set [3] is > 40 µM. Further, the Ratio in data set [4] is >50.

With `O=C(Nc1ncc(Cc2ccccc2)s1)C1CCCC1`, the MIC in data set [1] came out at 5 µM (≈ 1.43 µg/mL); in data set [2] it was 10 µM (≈ 2.86 µg/mL). For the same molecule, the MIC50 in data set [1] was 1.6 µM (≈ 0.458 µg/mL); in data set [2] it was 3.6 µM (≈ 1.03 µg/mL). Moreover, the CC50 at 72 h in data set [3] is > 40 µM. Moreover, in data set [4], the Ratio is >24.

For the molecule `O=C(CCC1CCCCC1)Nc1ncc(Cc2cccc(F)c2)s1`, the MIC in data set [1] was 2.5 µM (≈ 0.866 µg/mL); in data set [2], > 20 µM. The MIC50 in data set [1] was 0.8 µM (≈ 0.277 µg/mL); in data set [2], > 10 µM. The CC50 at 72 h in data set [3] came to 40 µM. Moreover, in data set [4], the Ratio is reported as 57.
